Measurements from different studies.
BCHE: Cholinesterase (BCHE, Equus caballus, UniProt P81908)
PTGS1: Prostaglandin G/H synthase 1 (PTGS1, Ovis aries, UniProt P05979)
AGTR2: Type-2 angiotensin II receptor (AGTR2, Homo sapiens, UniProt P50052)

| SMILES | target | observed | mode | method | tested at | inhibition [%] |
| --- | --- | --- | --- | --- | --- | --- |
| COc1cc2c(cc1OC)C(=O)N(CCc1c[nH]c3ccccc13)C2 | BCHE | enzyme activity | inhibitor | Ellman | 1 µM | 0.7 |
| Cc1ncc(C)n2nc(/C=C/c3nc(N4CCCC4)cc(N4CCOCC4)n3)nc12 | cGMP-inhibited 3',5'-cyclic phosphodiesterase 3B (PDE3B, Homo sapiens, UniProt Q13370) | enzyme activity | inhibitor |  | 10 µM | 15 |
| Cc1ccc(-c2nc3ccccc3s2)c(-c2ccc(O)cc2)c1 | PTGS1 | enzyme activity | inhibitor | absorbance | 10 µM | 8.4 |
| COc1cc2c(cc1OC)C(=O)N(CC1CCN(Cc3ccccn3)CC1)C2 | BCHE | enzyme activity | inhibitor | Ellman | 1 µM | 5.4 |
| NS(=O)(=O)c1ccc(-c2ncccc2-c2nc3ccccc3s2)cc1 | PTGS1 | enzyme activity | inhibitor | absorbance | 10 µM | 0 |
| COc1ccc2[nH]cc(CCN3Cc4cc(OC)c(OC)cc4C3=O)c2c1 | BCHE | enzyme activity | inhibitor | Ellman | 1 µM | 19 |
| O=C(Nc1cccnn1)N1CCN([C@@H]2CCOc3cc(C(F)(F)F)ccc32)CC1 | AGTR2 | cell-free assay |  |  | 20 µM | 0 |
| Cc1ccc(-c2nc3ccccc3s2)c(-c2cccc(O)c2)c1 | PTGS1 | enzyme activity | inhibitor | absorbance | 10 µM | 11.7 |
| CN(CCN1CCC(OC(=O)Nc2ccccc2-c2ccccc2)CC1)C(=O)c1ccc(CN2CCC(C(N)=O)CC2)cc1 | AGTR2 | ligand displacement |  | radioligand | 1 µM | -4 |
| CCCCCCCCCCCC(=O)OC[C@@H](COP(=O)(O)OCCNC(=O)c1ccc(Cn2c(=O)[nH]c3c(N)nc(OCCOC)nc32)cc1)OC(=O)CCCCCCCCCCC | Androgen receptor (Ar, Rattus norvegicus, UniProt P15207) | ligand displacement |  | radioligand | 10 µM | 55 |
| Nc1ccc(-c2nc3ccccc3s2)c(-c2ccc(O)cc2)c1 | PTGS1 | enzyme activity | inhibitor | absorbance | 10 µM | 14.2 |
| C[C@H](C(=O)N[C@H]1COc2ccccc2[C@@H]1S(C)(=O)=O)c1ccc(F)cc1 | AGTR2 | cell-free assay |  |  | 10 µM | 4 |
| COc1cc2c(cc1OC)C(=O)N(Cc1ccc3ccccc3n1)C2 | BCHE | enzyme activity | inhibitor | Ellman | 1 µM | -0.7 |
| Cn1cc(-c2cc(F)cc(N3CCn4c(cc5c4CCCC5)C3=O)c2CO)cc(Nc2ccc(N3CCN(C4COC4)CC3)cn2)c1=O | Dual specificity mitogen-activated protein kinase kinase 3 (MAP2K3, Homo sapiens, UniProt P46734) | enzyme activity | inhibitor |  | 0.1 µM | -12 |
| C#Cc1n[nH]c2c(-c3cn(C(C)c4ccccn4)c(=O)[nH]c3=O)cc(F)cc12 (stereo not drawn) | Serine/threonine-protein kinase MARK1 (MARK1, Homo sapiens, UniProt Q9P0L2) | enzyme activity | inhibitor |  | 1 µM | 11.2 |
| O=C(Nc1ccc(F)c(C(F)(F)F)c1)Nc1nnc(-c2ccncc2)s1 | RecQ-like DNA helicase BLM (BLM, Homo sapiens, UniProt P54132) | enzyme activity | inhibitor |  | 50 µM | 99 |
| NS(=O)(=O)c1ccc(-c2ncc(Cl)cc2-c2nc3ccccc3s2)cc1 | PTGS1 | enzyme activity | inhibitor | absorbance | 10 µM | 6.6 |
| Cn1cc(-c2cccc(N3CCc4c(sc5c4CC(C)(C)C5)C3=O)c2CO)cc(Nc2ccncn2)c1=O | Serine/threonine-protein kinase MRCK alpha (CDC42BPA, Homo sapiens, UniProt Q5VT25) | enzyme activity | inhibitor |  | 1 µM | 6 |
| CN(C)Cc1ccc(-c2nc3ccccc3s2)c(-c2ccc(O)cc2)c1 | PTGS1 | enzyme activity | inhibitor | absorbance | 10 µM | 14.2 |
| COc1cc2c(cc1OC)C(=O)N(CC1CCN(Cc3ccncc3)CC1)C2 | BCHE | enzyme activity | inhibitor | Ellman | 1 µM | 8.2 |
| CN(C)Cc1ccc(-c2nc3ccccc3s2)c(-c2cccc(O)c2)c1 | PTGS1 | enzyme activity | inhibitor | absorbance | 10 µM | 30.7 |
| COc1cc2c(cc1OC)C(=O)N(Cc1cccc(N3CCCCC3)n1)C2 | BCHE | enzyme activity | inhibitor | Ellman | 1 µM | 4.8 |
| Cc1ccc(-c2nc3ccccc3s2)c(-c2ccc(S(C)(=O)=O)cc2)c1 | PTGS1 | enzyme activity | inhibitor | absorbance | 10 µM | 9.7 |
| COc1cc2c(cc1OC)C(=O)N(CC1CCN(Cc3cccnc3)CC1)C2 | BCHE | enzyme activity | inhibitor | Ellman | 1 µM | 2.7 |
